The test system of test [1] is Punta Toro virus. Put plainly: Antiviral activity against Punta Toro virus Adames infected Syrian golden hamster assessed as mean day of death at 15 mg/kg, po twice daily for 6 days administered 4 hrs before viral challenge. In kind it is functional.
The test system of test [2] is Punta Toro virus. Put plainly: Antiviral activity against Punta Toro virus Adames infected Syrian golden hamster assessed as mean viral titer per 0.1 g of liver at 60 mg/kg, po twice daily administered 4 hrs before viral challenge measured on day 4 of viral infection. In kind it is functional.
Test [3] relates to Punta Toro virus. Put plainly: Antiviral activity against 500 PFU Punta Toro virus Adames infected C57BL/6 mouse assessed as animals with detectable virus level in serum at 30 mg/kg, po twice daily administered 4 hrs before viral challenge measured on day 3 of viral infection. Format: functional. Summed up:
(§1)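 T-705 was suspended in 0.4% carboxymethylcellulose and given by oral gavage twice daily. Mice were infected subcutaneously with PTV. Five mice per group (10 placebo) were sacrificed on day 3 or 4. Liver homogenate or serum was serially diluted onto triplicate LLC-MK2 monolayers, and CPE was read at 6–8 days. The detection limit was 2.8 log10 CCID50 per 0.1 g liver or 0.1 ml serum.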

In test [4] the test system is Punta Toro virus. Put plainly: Antiviral activity against 500 PFU Punta Toro virus Adames infected C57BL/6 mouse assessed as inhibition of liver damage at 75 mg/kg/day, po twice daily administered 4 hrs before viral challenge measured on day 3 of viral infection. In kind it is functional, organism-based. The procedure, abridged:
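Mice were infected with PTV subcutaneously and dosed by oral gavage twice daily (0.4% CMC vehicle). Five animals per group (10 placebo) were sacrificed on day 3 or 4. Livers were scored 0–4 for hepatic icterus, where 0 is normal and 4 is maximal yellow coloration.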

Test [5] relates to Punta Toro virus. Put plainly: Antiviral activity against 50 PFU Punta Toro virus Adames infected C57BL/6 mouse assessed as mean serum ALT levels at 10 mg/kg, po twice daily administered 24 hrs post viral challenge measured on day 3 of viral infection. Format: functional. The procedure, abridged: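 Subcutaneous PTV infection was followed by oral gavage twice daily with drug suspended in 0.4% CMC. Serum was collected from 5 sacrificed mice per group (10 placebo) on day 3 or 4. ALT activity was measured by kinetic assay, and sham-infected mice set the baselines.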

The test system of test [6] is Punta Toro virus. Put plainly: Antiviral activity against Punta Toro virus Adames infected Syrian golden hamster assessed as survival at 30 mg/kg, po twice daily for 6 days administered 4 hrs before viral challenge. Format: functional. The procedure, abridged: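 Hamsters (groups of 15, placebo 25-30) were challenged subcutaneously with 50 PFU and dosed twice daily by oral gavage in 0.4% CMC vehicle.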

For the next test, the system named is Rift Valley fever virus. Put plainly: Antiviral activity against Rift Valley fever virus MP-12 assessed as reduction of 1 log10 unit viral titer yields after 3 to 5 days. Format: functional.
Test [7] has as its system Punta Toro virus. Put plainly: Antiviral activity against 500 PFU Punta Toro virus Adames infected C57BL/6 mouse assessed as survival at 75 mg/kg, po twice daily for 5 days administered 4 hrs before viral challenge. Format: functional, organism-based. Details: dose 75 mg/kg. The procedure, abridged: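 PTV was inoculated subcutaneously into mice in groups of 15 (25–30 placebo). Dosing was by oral gavage twice daily for 5–7 days, with T-705 suspended in 0.4% CMC and ribavirin in saline. Remaining animals were observed 21–28 days for survival and day of death. Test doses had first been checked for tolerance in uninfected animals.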

Test [8] concerns Punta Toro virus. Put plainly: Antiviral activity against 500 PFU Punta Toro virus Adames infected C57BL/6 mouse assessed as mean day of death at 50 mg/kg, po twice daily for 5 days administered 4 hrs before viral challenge. Format: functional. Summed up:
(§2)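 Groups of 15 mice (25–30 placebo) were inoculated subcutaneously with PTV. Drug in 0.4% carboxymethylcellulose was given by oral gavage twice daily.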

Test [9] has as its system Punta Toro virus. Put plainly: Antiviral activity against 500 PFU Punta Toro virus Adames infected C57BL/6 mouse assessed as mean viral titer per 0.1 g of liver at 200 mg/kg, po twice daily administered 4 hrs before viral challenge measured on day 4 of viral infection. In kind it is functional. The procedure, abridged: (§3)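 Mice were infected subcutaneously with PTV and dosed by oral gavage twice daily; 5 per group (10 placebo) were killed on day 3 or 4. Liver homogenate or serum was serially diluted onto triplicate LLC-MK2 monolayers, and CPE was read 6–8 days later. 50% endpoints gave log10 CCID50 per 0.1 g liver or 0.1 ml serum. Detection range was 2.8–9.5; undetectable samples were assigned <2.8.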

For test [10], the system named is Punta Toro virus. Put plainly: Antiviral activity against 500 PFU Punta Toro virus Adames infected C57BL/6 mouse assessed as mean viral titer per 0.1 mL of serum at 200 mg/kg, po twice daily administered 4 hrs before viral challenge measured on day 4 of viral infection. In kind it is functional. Summed up:
as §3

Test [11] relates to Punta Toro virus. Put plainly: Antiviral activity against 500 PFU Punta Toro virus Adames infected C57BL/6 mouse assessed as mean viral titer per 0.1 g of liver at 30 mg/kg, po twice daily administered 24 hrs post viral challenge measured on day 3 of viral infection. In kind it is functional. Summed up: as §3
The test system of test [12] is Punta Toro virus. Put plainly: Antiviral activity against Punta Toro virus Adames infected Syrian golden hamster assessed as mean viral titer per 0.1 mL of serum at 30 mg/kg, po twice daily administered 4 hrs before viral challenge measured on day 4 of viral infection. Format: functional. The procedure, abridged: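 Hamsters received twice-daily oral gavage doses (0.4% CMC) after subcutaneous challenge with 50 PFU. Five per group were killed on day 3 or 4. Liver homogenate or serum was serially diluted onto triplicate LLC-MK2 wells, CPE was read at 6-8 days, and the 50% endpoint was taken. Range was 2.8-9.5 log10 CCID50/0.1 g or 0.1 ml, with undetectable assigned <2.8.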

A further test has as its system Tacaribe virus. Put plainly: Antiviral activity against Tacaribe virus TRVL11573 assessed as reduction of 1 log10 unit viral titer yields after 7 to 8 days. In kind it is functional. The note with it: Mammarenavirus tacaribeense.
For test [13], the system named is Pichinde virus. Put plainly: Antiviral activity against Pichinde virus An 4763 infected Syrian golden hamster assessed as mean viral titer per 0.1 mL of serum at 40 mg/kg, po twice daily for 7 days administered 4 hrs before viral-challenge measured on day 7 of viral infection. Format: functional.
The test system of test [14] is Pichinde virus. Put plainly: Antiviral activity against Pichinde virus An 4763 infected Syrian golden hamster assessed as mean serum ALT levels at 15 mg/kg, po twice daily for 7 days administered 4 hrs before viral-challenge measured on day 7 of viral infection. In kind it is functional.
Test [15] relates to Punta Toro virus. Put plainly: Antiviral activity against 500 PFU Punta Toro virus Adames infected C57BL/6 mouse assessed as animals with detectable virus level in serum at 200 mg/kg, po twice daily administered 4 hrs before viral challenge measured on day 4 of viral infection. Format: functional. The procedure, abridged: as §1
Test [16] concerns Punta Toro virus. Put plainly: Antiviral activity against 500 PFU Punta Toro virus Adames infected C57BL/6 mouse assessed as mean day of death at 30 mg/kg, po twice daily for 5 days administered 4 hrs before viral challenge. Format: functional. The procedure, abridged:
as §2

The test system of test [17] is Punta Toro virus. Put plainly: Antiviral activity against 500 PFU Punta Toro virus Adames infected C57BL/6 mouse assessed as mean day of death at 5 mg/kg, po twice daily for 5 days administered 4 hrs before viral challenge. Format: functional. The procedure, abridged: as §2
The subject of test [18] is Punta Toro virus. Put plainly: Antiviral activity against 500 PFU Punta Toro virus Adames infected C57BL/6 mouse assessed as mean viral titer per 0.1 g of liver at 30 mg/kg, po twice daily administered 4 hrs before viral challenge measured on day 3 of viral infection. Format: functional. Summed up: as §3
Test [19] deals with Punta Toro virus. Put plainly: Antiviral activity against 500 PFU Punta Toro virus Adames infected C57BL/6 mouse assessed as mean viral titer per 0.1 g of liver at 10 mg/kg, po twice daily administered 4 hrs before viral challenge measured on day 3 of viral infection. In kind it is functional. The procedure, abridged: as §3
In test [20] the test system is Punta Toro virus. Put plainly: Antiviral activity against 500 PFU Punta Toro virus Adames infected C57BL/6 mouse assessed as mean viral titer per 0.1 g of liver at 5 mg/kg, po twice daily administered 4 hrs before viral challenge measured on day 3 of viral infection. In kind it is functional. The procedure, abridged:
as §3

Calls of active or inactive are those of the source. No cut-off for these calls is given here.

`NC(=O)c1nc(F)cnc1O` [FAVIPIRAVIR]: the Activity was 5.4 days in the test on Punta Toro virus [1]; 80% in the test with Punta Toro virus [3]; 3273 IU/L with Punta Toro virus [5]; >21 days in the test with Punta Toro virus [8]; 1220 IU/L in the test with Pichinde virus [14]; 0% with Punta Toro virus [15]. The Activity in the test with Punta Toro virus [16] was >21 days; in the test on Punta Toro virus [17], 4.9 days. Further, the log10CCID50 is on record as <3.4 with Punta Toro virus [2]; <2.8 in the test with Punta Toro virus [9]; <2.8 with Punta Toro virus [10]; <3.2 in the test on Punta Toro virus [11]; <4.5 in the test on Punta Toro virus [12]; <3 in the test with Pichinde virus [13]. The log10CCID50 with Punta Toro virus [18], with Punta Toro virus [19] and in the test on Punta Toro virus [20] was <2.8 each time. The outcome in the test on Punta Toro virus [4] and in the test with Punta Toro virus [7] was Active. Moreover, the survival at 30 mg/kg with Punta Toro virus [6] (Punta Toro virus, Adames) amounted to 90%. The EC90 with Rift Valley fever virus and in the test on Tacaribe virus was 6 µM throughout.

For `NC(=O)c1ncn([C@@H]2O[C@H](CO)[C@@H](O)[C@H]2O)n1` [RIBAVIRIN], the Activity is 846 IU/L in the test with Punta Toro virus [5] and 70% with Punta Toro virus [6]. Moreover, the log10CCID50 is <3.1 in the test on Punta Toro virus [11], <2.8 in the test with Punta Toro virus [12] and <3 in the test on Pichinde virus [13].

For the origin of these results see ChEMBL document CHEMBL1154414, “In vitro and in vivo activities of T-705 against arenavirus and bunyavirus infections” (Antimicrob Agents Chemother, 2007).
